Assay [1] relates to MDA-MB-231. In words: Anti-proliferative activity against human MDA-MB-231 cells assessed as reduction in cell proliferation incubated for 72 hrs. It counts as functional, cell-based. The following applies: MDA-MB-231, 72 h. A digest of the protocol:
(§1)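 Cells grown in DMEM with 10% fetal bovine serum at 37°C/5% CO2, then exposed to a series of compound concentrations or DMSO mock. Proliferation curves were recorded for each line.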

For assay [2], the target named is Mediator of RNA polymerase II transcription subunit 1 (Homo sapiens) (UniProt Q15648). The assay is described as follows: Inhibition of MED1 in human MDA-MB-231 cells assessed as reduction of […] binding to all active RUNX2 regulatory elements (ENH11,ENH13) at 1 uM by ChIP analysis. It counts as cell-based. A digest of the protocol:
(§2)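 Cells were treated with 1 μM compound or DMSO mock, 24 h unless otherwise specified. ChIP used anti-MED1 antibody at the RUNX2 P2 promoter and active enhancer regions. An unrelated region upstream of P2 served as negative control. Enrichment is expressed as percentage of input.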

Assay [3] has the same target. In words: Partial inhibition of MED1 in human MCF7 cells assessed as partial reduction of […] binding to all active RUNX2 regulatory elements (ENH3,ENH13) at 1 uM by ChIP analysis. It is filed as cell-based. A digest of the protocol:
as §2

The test system of assay [4] is TPC1. In words: Anti-proliferative activity against human TPC1 cells assessed as reduction in cell proliferation incubated for 72 hrs. It counts as functional, cell-based. The note with it: TPC1, 72 h. The essentials:
as §1

The target of assay [5] is Mediator of RNA polymerase II transcription subunit 1 (Homo sapiens) (UniProt Q15648). The assay is described as follows: Inhibition of MED1 in human BCPAP cells assessed as reduction of […] binding to all active RUNX2 regulatory elements (ENH11) at 1 uM by ChIP analysis. It counts as cell-based. A digest of the protocol:
as §2

Assay [6] concerns MDA-MB-231. In words: Inhibition of c-MYC expression in human MDA-MB-231 cells at 0.25 to 1 uM after 6 to 24 hrs by qRT-PCR analysis. It counts as functional, cell-based. The following applies: dose 0.25-1 µM, time 6-24 hrs. The essentials:
(§3)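 Cells in DMEM/10% FBS were treated with the indicated compound concentrations or DMSO mock. Total RNA was purified and reverse-transcribed, and transcript levels were measured by EvaGreen-based qRT-PCR.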
Background: Quantitative PCR measures a nucleic acid by following its amplification.

The test system of assay [7] is BCPAP. The assay is described as follows: Anti-proliferative activity against human BCPAP cells assessed as reduction in cell proliferation incubated for 72 hrs. It is filed as functional, cell-based. The essentials: as §1
The test system of assay [8] is MCF7. In words: Inhibition of c-MYC expression in human MCF7 cells at 0.25 to 1 uM after 6 to 24 hrs by qRT-PCR analysis. It counts as functional, cell-based. The note with it: dose 0.25-1 µM, time 6-24 hrs. The essentials:
as §3

The test system of assay [9] is TPC1. In words: Inhibition of c-MYC expression in human TPC1 cells at 0.25 to 1 uM after 6 to 24 hrs by qRT-PCR analysis. The note with it: dose 0.25-1 µM, time 6-24 hrs. It is filed as functional, cell-based. The essentials:
as §3

The test system of assay [10] is BCPAP. The assay is described as follows: Inhibition of c-MYC expression in human BCPAP cells at 0.25 to 1 uM after 6 to 24 hrs by qRT-PCR analysis. It counts as functional, cell-based. The following applies: dose 0.25-1 µM, time 6-24 hrs. The essentials:
as §3

Assay [11] addresses Mediator of RNA polymerase II transcription subunit 1 (Homo sapiens) (UniProt Q15648). The assay is described as follows: Inhibition of MED1 in human TPC1 cells assessed as reduction of […] binding to all active RUNX2 regulatory elements (ENH11,ENH13) at 1 uM by ChIP analysis. It is filed as cell-based. The essentials:
as §2

Assay [12] concerns MCF7. The assay is described as follows: Anti-proliferative activity against human MCF7 cells assessed as reduction in cell proliferation incubated for 72 hrs. It counts as functional, cell-based. The following applies: MCF7, 72 h. A digest of the protocol: as §1

Calls of active or inactive are those of the source. No cut-off for these calls is given here.

Chain of Mediator of RNA polymerase II transcription subunit 1 (Homo sapiens) (Q15648 whole entry): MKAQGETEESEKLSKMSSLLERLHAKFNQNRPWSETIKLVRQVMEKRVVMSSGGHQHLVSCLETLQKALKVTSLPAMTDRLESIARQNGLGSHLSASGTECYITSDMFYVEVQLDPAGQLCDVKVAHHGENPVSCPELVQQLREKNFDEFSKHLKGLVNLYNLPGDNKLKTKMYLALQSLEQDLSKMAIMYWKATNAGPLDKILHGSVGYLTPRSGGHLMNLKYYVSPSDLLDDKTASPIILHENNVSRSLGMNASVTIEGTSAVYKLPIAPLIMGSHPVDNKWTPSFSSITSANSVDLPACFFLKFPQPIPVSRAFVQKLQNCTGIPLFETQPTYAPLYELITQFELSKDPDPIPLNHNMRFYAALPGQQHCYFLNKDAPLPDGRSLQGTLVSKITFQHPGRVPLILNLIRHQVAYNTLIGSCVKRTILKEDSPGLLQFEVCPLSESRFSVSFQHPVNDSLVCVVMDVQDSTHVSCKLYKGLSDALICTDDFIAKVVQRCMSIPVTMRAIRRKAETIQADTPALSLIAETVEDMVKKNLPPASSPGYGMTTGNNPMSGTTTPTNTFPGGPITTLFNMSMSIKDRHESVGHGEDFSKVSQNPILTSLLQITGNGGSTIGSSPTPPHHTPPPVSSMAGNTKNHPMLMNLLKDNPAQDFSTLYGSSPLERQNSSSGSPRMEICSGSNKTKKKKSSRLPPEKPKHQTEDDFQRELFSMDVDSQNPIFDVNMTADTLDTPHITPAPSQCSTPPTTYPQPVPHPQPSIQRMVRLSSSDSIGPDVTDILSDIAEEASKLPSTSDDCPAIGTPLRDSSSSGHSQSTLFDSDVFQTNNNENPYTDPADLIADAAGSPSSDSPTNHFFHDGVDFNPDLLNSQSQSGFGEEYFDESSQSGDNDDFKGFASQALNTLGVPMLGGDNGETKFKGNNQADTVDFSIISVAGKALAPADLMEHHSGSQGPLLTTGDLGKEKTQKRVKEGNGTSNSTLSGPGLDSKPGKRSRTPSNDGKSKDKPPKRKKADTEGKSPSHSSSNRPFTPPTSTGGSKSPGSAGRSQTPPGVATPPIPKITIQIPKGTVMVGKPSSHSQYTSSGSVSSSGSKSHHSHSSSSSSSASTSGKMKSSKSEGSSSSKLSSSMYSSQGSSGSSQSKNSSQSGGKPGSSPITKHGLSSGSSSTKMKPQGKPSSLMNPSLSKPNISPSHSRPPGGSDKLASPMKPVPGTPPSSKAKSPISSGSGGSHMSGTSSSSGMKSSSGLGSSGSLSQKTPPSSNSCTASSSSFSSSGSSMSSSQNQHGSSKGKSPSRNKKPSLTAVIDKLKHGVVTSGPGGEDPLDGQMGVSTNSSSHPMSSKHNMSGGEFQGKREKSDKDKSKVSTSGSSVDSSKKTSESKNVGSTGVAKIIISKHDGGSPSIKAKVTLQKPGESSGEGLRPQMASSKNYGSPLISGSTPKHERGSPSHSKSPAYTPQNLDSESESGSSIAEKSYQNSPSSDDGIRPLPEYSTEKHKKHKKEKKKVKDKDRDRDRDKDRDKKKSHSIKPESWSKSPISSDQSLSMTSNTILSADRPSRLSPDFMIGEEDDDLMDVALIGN

As usually defined, the IC50 is the concentration that gives 50% inhibition. With `Cc1sc2c(c1C)C(c1ccc(Cl)cc1)=N[C@@H](CC(=O)OC(C)(C)C)c1nnc(C)n1-2`, the IC50 with MDA-MB-231 [1] worked out at 507 nM; in the assay on TPC1 [4], 462 nM; in the assay on BCPAP [7], 254 nM; in the assay with MCF7 [12] it was 12000 nM. Besides, the inhibition result in assay [2], in assay [3], in assay [5] and in [11] was “Active” each time. The inhibition result with MDA-MB-231 [6], in the assay on MCF7 [8], in the assay with TPC1 [9] and in the assay on BCPAP [10] was “inactive” each time.
